High-throughput results (PubChem)
CRFR2-BP ag: agonists of human CRF-binding protein/CRF-R2 receptor complex; actives 0.46% (n = 350,000); activation, % at 13.2 µM; HEK293 CRF-R2/CRF-BP, calcium dye fluorescence (FLIPR); percent of saturating CRF peptide response;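 active = activation of at least 50%, plus an integration ratio under a set limit after plate pattern correction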;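 note: plate controls were neutral control wells without compound for no effect and CRF at EC100 for full effect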
OXTR potentiator: human OXTR potentiation; CHO-OTR cells, Fluo-8 calcium fluorescence, potentiator mode; 0% = oxytocin EC15, 100% = EC100; activation, % at 3 µM; actives 0.061% (n = 320,000); AID 2445;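 active = activation above that plate's cutoff, the mean activation of tested compounds plus 3 SD, cut at about 6.6% in these data, passing the limit was not always enough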;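 note: 100% uses oxytocin at 75 nM as the full agonist control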
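Material: human OTR in CHO cells. Compound: 3.0 µM, one dose. Timing: compound 6 min at room temperature before oxytocin, 100 s read. Evaluation: % activation of max/min ratio relative to oxytocin controls. Replication: single well per compound, singlicate. Signal: Fluo-8 calcium dye fluorescence.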
V1R ag counter: activates human V1a receptor in oxytocin agonist counter-screen; actives 0.25% (n = 320,000); activation, % at 3 µM; P37288; CHO-V1R cells, Fluo-8 calcium fluorescence, agonist mode; 0% DMSO, 100% 3 nM vasopressin;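 active = activation above the mean activation of all tested compounds plus 3 SD, per screening run, cut at about 20% in these data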;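 note: signal is peak over basal fluorescence ratio across a 100 second FLIPR read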
OXTR ag: human OXTR agonism | P30559 | CHO-OTR cells, Fluo-8 calcium fluorescence; normalized: DMSO 0%, oxytocin 100% | actives 0.32% (n = 320,000) | activation, % at 3 µM;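 active = activation above the mean of all tested compounds plus 3 SD, cutoff set per screening run, cut at about 20% in these data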;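 note: peak over basal fluorescence ratio from a 100 s FLIPR kinetic read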
TRPN1 ag: zebrafish TRPN1 (NompC) channel agonism | actives 0.18% (n = 220,000) | HEK293 zebrafish TRPN1-YFP, Fluo-8 calcium fluorescence; 100% = response to 87 µM carbachol | activation, % at 3 µM;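 active = activation above its plate's cutoff, the mean activation of test wells on that plate plus 3 SD, cut at about 19% in these data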;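 note: 0% = DMSO alone and 100% = 87 µM carbachol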
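Material: zebrafish TRPN1-YFP in HEK293 cells; Doses: single test compound dose, 3 µM nominal, 0.3% DMSO; Timing: dye loading 1 h at 37 °C, then 30 min room temperature; Technique: intracellular calcium fluorescence with Fluo-8; Benchmarks: high carbachol 87 µM, low DMSO alone.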
TRPML3 ag: activates the human TRPML3 channel; HEK293 TRPML3-YFP, Fluo-8 calcium fluorescence; 100% = the carbachol control signal; activation, % at 3 µM; actives 0.29% (n = 220,000); AID 1448;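 active = activation above its plate's cutoff, the mean activation of the plate's test wells plus 3 SD, cut at about 12% in these data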;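 note: 0% = DMSO only wells and 100% = carbachol wells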
Target sequence (Q8TDD5 whole entry, looked up): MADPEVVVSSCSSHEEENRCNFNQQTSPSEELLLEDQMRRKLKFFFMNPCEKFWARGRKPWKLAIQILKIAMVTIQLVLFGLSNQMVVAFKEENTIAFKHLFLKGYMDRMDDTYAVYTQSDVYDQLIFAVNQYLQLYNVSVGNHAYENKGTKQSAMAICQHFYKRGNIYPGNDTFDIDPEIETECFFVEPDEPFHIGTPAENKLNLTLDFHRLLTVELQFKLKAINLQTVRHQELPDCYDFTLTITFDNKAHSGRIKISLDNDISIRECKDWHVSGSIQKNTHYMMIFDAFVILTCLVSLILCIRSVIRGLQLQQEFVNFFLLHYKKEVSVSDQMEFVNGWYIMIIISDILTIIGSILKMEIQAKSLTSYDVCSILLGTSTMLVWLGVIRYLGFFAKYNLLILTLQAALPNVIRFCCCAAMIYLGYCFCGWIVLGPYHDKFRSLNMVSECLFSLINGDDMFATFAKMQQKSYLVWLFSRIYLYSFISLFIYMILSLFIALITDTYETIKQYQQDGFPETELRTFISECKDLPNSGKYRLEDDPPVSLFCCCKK
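Material: TRPML3-YFP stable HEK293 cells | Dosing: One concentration, 3 µM nominal, 0.3% DMSO | Timing: 125 s total fluorescence read per well | Technique: Fluo-8 calcium dye fluorescence, ex 470-495, em 515-575 nm | Measure: Percent activation from peak-to-basal fluorescence ratio, scaled between DMSO and carbachol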
Numbers without * were called inactive; · = no result shown. A selection: hits, their analogues and other compounds. The true share with any hit is near 0.83%.

SMILES | CRFR2-BP ag | OXTR potentiator | V1R ag counter | OXTR ag | TRPN1 ag | TRPML3 ag
O=c1c2ccccc2sc2ccc(NCCCN3CCOCC3)cc12 | 102* | -12 | 11 | 10 | · | ·
CCOc1ccc(NS(=O)(=O)c2ccc(C(=O)N3CC(C)OC(C)C3)cc2)cc1 (configuration not stated) | 108* | -13 | 51* | 58* | · | ·
CCCOc1ccc(C(=O)NNC(=S)NC(=O)c2cccs2)cc1 | 113* | -12 | 85* | 79* | · | ·
CC(=O)Nc1sc(N/N=C/c2ccccc2)nc1-c1ccc(C)cc1 | 0 | 0 | 0 | -1 | 0 | 0
CCN1/C(=C/C=C/c2oc3ccc4ccccc4c3[n+]2CC)Oc2ccc3ccccc3c21 | 153* | -6 | 45* | 39* | 73* | 31*
O=[N+]([O-])c1ccc(-c2ccc(/C=N/Nc3nc(N4CCCCC4)nc(N4CCCCC4)n3)o2)cc1 | 69* | · | · | · | 2 | 0
COC(=O)C1=NN(C(=O)c2ccccc2)C(C)(O)C1 (configuration not stated) | -1 | 1 | 0 | 1 | 0 | 1
N#C/C(=C/c1ccc(-c2ccc(S(N)(=O)=O)cc2)o1)C(=O)Nc1ccccc1 | 8 | -8 | 2 | 3 | 4 | 0
CCOC(=O)c1c(-c2ccccc2)csc1NC(=O)/C(C#N)=C\c1ccc(O)c(OC)c1 | 132* | · | · | · | · | ·
COc1cc(/C=C2/S/C(=N/S(=O)(=O)c3ccccc3)NC2=O)c([N+](=O)[O-])cc1OC | 2 | -13 | 0 | -1 | -1 | 0
COc1cc(/C=C2\CCC(C)C3=C(c4cc(OC)c(OC)c(OC)c4)C(C#N)=C(N)OC32)cc(OC)c1OC (configuration not stated) | 63* | · | · | · | · | ·
CCCCn1c(=N)c(S(=O)(=O)c2ccc(Br)cc2)cc2c(=O)n3cccc(C)c3nc21 | 59* | -2 | 1 | 1 | · | ·
CCOc1cc(CNCCc2ccc(S(N)(=O)=O)cc2)ccc1OCc1ccccc1 | 4 | -12 | 8 | 12 | 1 | 2
COc1ccc(C(=O)COC(=O)C2COc3ccccc3O2)cc1F (configuration not stated) | -1 | -7 | 2 | 1 | · | ·
CC(=O)Nc1ccc(CN2CCCC(CO)(Cc3cccc(Cl)c3)C2)cc1 (configuration not stated) | 56* | -3 | 1 | 3 | 3 | 0
O=C(Nc1cc(S(=O)(=O)Nc2ccccc2Cl)ccc1O)c1ccc(F)cc1F | 24 | -12 | 12 | 17 | · | ·
COc1ccc2oc(C(=O)NCCc3ccccc3)c(C)c2c1 | 0 | 4 | -1 | -2 | · | ·
O=C(N/N=C/c1cc([N+](=O)[O-])cc(Br)c1O)C12CC3CCC(CC(C3)C1)C2 | 117* | -7 | 1 | 2 | 1 | 2
Cc1ccc(C)c(S(=O)(=O)Nc2ccc(-n3cnnn3)cc2)c1 | -2 | -10 | 1 | 4 | · | ·
Cc1ccccc1C(=O)NC1CC2CCCC(C1)N2CC(C)C (configuration not stated) | 0 | · | · | · | · | ·
CC1CCN(C(=O)C2CCN(S(=O)(=O)c3ccc(-n4cnnn4)cc3)CC2)CC1 | -1 | -8 | 0 | 0 | · | ·
Cc1ccc(S(=O)(=O)N(C)c2ccc(N)cc2)cc1 | 0 | -16 | 0 | 0 | 0 | 0
CN1CCN2c3ncccc3Cc3ccccc3C2C1 (configuration not stated) | -1 | -2 | 0 | 0 | · | ·
CC(C)(C)C(=O)Nc1scc(-c2ccc(-c3ccccc3)cc2)c1C(=O)O | 1 | -23 | 39* | 26* | · | ·
COc1cccc2c1C(=O)c1c(O)c3c(c(O)c1C2=O)CC(O)(C(C)=O)CC3OC1CC(O)C(O)C(C)O1 (configuration not stated) | 96* | · | · | · | · | ·
SMILES | CRFR2-BP ag | OXTR potentiator | V1R ag counter | OXTR ag | TRPN1 ag | TRPML3 ag
CC(C)(C)c1cc(CCC(=O)Nc2ccncc2)cc(C(C)(C)C)c1O | -1 | -9 | -1 | -2 | · | ·
CCOC(=O)c1[nH]c(=S)[nH]c1C | 1 | · | · | · | · | ·
Cc1onc(-c2ccccc2Cl)c1C(=O)Nc1ccc(-c2cn3cccnc3n2)cc1 | -2 | -5 | 1 | 1 | 2 | 1
COc1cccc2c1C(=O)c1c(O)c3c(c(O)c1C2=O)C[C@](O)(C(C)=O)C[C@H]3O[C@@H]1C[C@@H](N)[C@@H](O)[C@@H](C)O1 | 64* | -8 | 21* | 16 | · | ·
CCOC(=O)c1oc2cc(O)ccc2c(=O)c1-c1ccccc1OC | 0 | -7 | 1 | 1 | 1 | 0
CCCCNc1c2c3c(cccc3n(C)c1=O)C(=O)c1ccccc1-2 | 239* | -8 | 134* | 134* | 81* | 46*
CC[C@]12c3[nH]c4ccc(Cl)cc4c3CCN1C(=O)[C@@H](CC(=O)NC/C=C(\C)CCC=C(C)C)C[C@@H]2C(=O)N1CCN(C(=O)c2ccco2)CC1 | -1 | · | · | · | · | ·
CCN(CC)S(=O)(=O)c1ccc(C(=O)N2CCN(CCN3C(=O)c4cccc5cccc(c45)C3=O)CC2)cc1 | · | -1 | 0 | -1 | 2 | 1
CC1(c2ccc(OC(F)F)cc2)NC(=O)N(CC(=O)Nc2ccc(OC(F)F)cc2)C1=O (configuration not stated) | 47 | -16 | 28* | 40* | · | ·
C#CCOc1ccc2c3c(c(=O)oc2c1)CCCC3 | 0 | 10 | 1 | -2 | · | ·
CC1(C(=O)O)CCC(C(=O)NNC(=O)c2ccccc2Cl)C1(C)C (configuration not stated) | -1 | -3 | 0 | 0 | · | ·
O=C(NCCc1ccc(C(F)(F)F)cc1)C1CCC(=O)N(CCCN2CCCC2=O)C1 (configuration not stated) | -1 | -3 | 0 | -1 | · | ·
COc1ccc(NC(=O)C(C)Oc2ccc(/C(C)=N\O)cc2)cc1 (configuration not stated) | 44 | -23 | 33* | 40* | 10 | 4
CC1CN(C(=O)c2ccc(NS(=O)(=O)c3ccc(C(C)(C)C)cc3)cc2)CC(C)O1 (configuration not stated) | 57* | · | · | · | · | ·
Cc1cccc(N2C(=O)c3cccc4c(N)ccc(c34)C2=O)c1 | 268* | -27 | 139* | 172* | · | ·
CN(C)c1ccc(/C=N/NC(=O)CCCO)cc1 | 0 | -7 | 1 | 0 | 2 | 1
C[C@H](CO)N1C[C@H](C)[C@@H](CN(C)C)Oc2c(NS(=O)(=O)c3ccccc3)cccc2C1=O | -1 | 1 | 0 | 0 | · | ·
CCOC(=O)N1CCN(C(=O)c2c[nH]c3ccc(S(=O)(=O)N(C)c4cccc(C)c4)cc3c2=O)CC1 | 82* | -3 | 1 | 0 | · | ·
CCN1CCN(Cc2c(O)ccc3c(=O)c(-c4ccccc4OC)coc23)CC1 | 1 | 3 | 0 | 2 | 0 | 1
